# Source: PubChem BioAssay (Johns Hopkins Ion Channel Center)
# RGS4 pot: RGS4 potentiation or activation; 310,000 compounds, 0.92% hits; HEK293 M3R/inducible RGS4, carbachol calcium flux Fluo4; hits give low values; B-score at 10 µM;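 active = B-score of the integrated calcium signal more than 4 SD below the library mean, with starting fluorescence not abnormally high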;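 note: negative B-score means reduced calcium response which marks RGS4 activation or potentiation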
#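 Also added: carbachol at ECmax as muscarinic agonist stimulus; Assay system: HEK293 cells with stable M3R and inducible RGS4; Timing: overnight RGS4 induction, 30 min dye load 37 °C, 20 min compound RT; Measured by: Fluo4-AM (2 µM) calcium-flux fluorescence, kinetic read.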
# MrgX1 allo act: human MrgX1 positive allosteric modulation, primary screen | MrgX1-HEK293, Fluo-4 calcium flux, FDSS; hits give high values | Q96LB2 | B-score at 10 µM | 310,000 compounds, 0.63% hits;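 active = plate-corrected calcium response at least 3 library SD above typical, normal starting fluorescence, not activating the receptor alone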;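 note: compound read alongside a low EC10 to EC30 dose of BAM8-22 agonist; peak minus trough fluorescence over baseline measured at the second addition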
# Target sequence (Q96LB2 whole entry, looked up): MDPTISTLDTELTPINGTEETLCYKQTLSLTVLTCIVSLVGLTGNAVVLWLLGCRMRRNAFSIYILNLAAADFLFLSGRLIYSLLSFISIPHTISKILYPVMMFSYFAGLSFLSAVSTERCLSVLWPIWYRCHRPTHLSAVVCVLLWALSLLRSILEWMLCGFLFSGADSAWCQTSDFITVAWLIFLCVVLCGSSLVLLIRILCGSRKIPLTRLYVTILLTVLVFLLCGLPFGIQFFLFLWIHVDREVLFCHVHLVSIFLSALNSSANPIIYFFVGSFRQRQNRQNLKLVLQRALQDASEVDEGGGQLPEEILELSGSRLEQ
# MrgX1 ag: activates human MrgX1 receptor signaling; Q96LB2; B-score at 10 µM; 310,000 compounds, 0.44% hits; MrgX1-HEK293 cells, Fluo-4 calcium fluorescence, agonist mode; hits give high values;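 active = calcium response B-score plate-corrected fluorescence ratio at least 3 library SD, with starting fluorescence B-score inside 5 SD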
#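 Assay system: stable human MrgX1 HEK293 cell line. Quantity: 15,000 cells per well. Schedule: cells plated overnight, dye loaded 0.5 h 37 °C, 0.5 h room temperature. Detection: Fluo-4 NW calcium-flux fluorescence, kinetic read. Read-out basis: peak-minus-minimum fluorescence over baseline, converted to B scores. Control set: positive and negative control wells on each plate.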
# MrgX1 antag: human MrgX1 receptor antagonism, primary screen; 310,000 compounds, 1.3% hits; B-score at 10 µM; AID 588676; MRGX1-HEK293 calcium flux, Fluo-4, BAM8-22 antagonism; hits give low values;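 active = calcium-response B-score plate-corrected more than 3 library SD below zero, starting fluorescence within 5 deviations, no agonist response on first addition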;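 note: peak minus trough fluorescence over baseline after final BAM8-22 challenge near maximal dose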
# RGS4 block: human RGS4 inhibition; HEK293 M3R/RGS4 inducible, Fluo-4 calcium flux; hits give high values; triggered by carbachol at its EC20; AID 463165; 310,000 compounds, 0.45% hits; B-score at 10 µM; P49798;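 active = B-score, a plate-corrected calcium signal, over three deviations above library mean, with baseline fluorescence within five deviations of library mean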;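 note: RGS4 expression induced by doxycycline in cells with stable M3 receptor; B-score is computed from the integrated fluorescence ratio over baseline after carbachol; higher B-score means a larger calcium signal and so more RGS4 inhibition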
# Target sequence (P49798 whole entry, looked up): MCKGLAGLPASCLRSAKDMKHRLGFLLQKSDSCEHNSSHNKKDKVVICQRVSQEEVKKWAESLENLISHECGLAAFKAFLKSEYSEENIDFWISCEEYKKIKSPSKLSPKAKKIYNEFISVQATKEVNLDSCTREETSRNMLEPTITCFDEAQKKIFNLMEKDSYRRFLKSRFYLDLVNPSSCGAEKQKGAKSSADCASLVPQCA
# MrgX1 PAM conf: reconfirmed allosteric activator of human MrgX1 receptor | AID 602413 | activation (ratio percentage), % at 10 µM | shares compounds with MrgX1 allo act | 1,200 compounds, 13% hits | MrgX1-HEK293, Fluo-4 calcium fluorescence, FDSS;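 active = ratio at least 3 SD above the weak peptide control, stable starting fluorescence, no direct agonism earlier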;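 note: compound followed by low BAM8-22 agonist challenge near EC20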
# HEK293 Ca flux: activity in parental HEK293 cells lacking MrgX1; shares compounds with MrgX1 antag; fluorescence ratio F(max-min)/F0 at 10 µM; 4,000 compounds, 2% hits; Fluo-4 calcium fluorescence, FDSS;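 active = duplicate-averaged calcium fluorescence ratio at least three times the standard deviation of buffer wells, a nonspecific response in parental cells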
# HEK293 Ca counter: activity in parental HEK293 cells without MrgX1 | shares compounds with MrgX1 antag | parental HEK293 calcium flux, Fluo-4 fluorescence ratio; hits give high values | fluorescence ratio F(max-min)/F0 at 10 µM | 4,000 compounds, 0.4% hits | AID 624114;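 active = calcium fluorescence ratio, averaged over duplicates, at least 3 SD of the buffer-well ratio, meaning a nonspecific response in receptor-free cells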;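 note: untransfected parental HEK293 lacking MrgX1 used as counterscreen for MrgX1 allosteric activators; fluorescence change taken during the second addition on a kinetic imager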
# HEK293 Ca cntr2: activity in parental HEK293 cells lacking MrgX1 receptor. shares compounds with MrgX1 antag. Fluo-4 calcium fluorescence (FDSS); hits give high values. fluorescence ratio F(max-min)/F0 at 10 µM. 4,000 compounds, 8.7% hits. AID 624115;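 active = calcium fluorescence ratio at least three times the spread of buffer wells, meaning a non-specific response in parental cells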
# Active calls of the source: *; i = inactive; · = not tested or not shown. Shown are actives, neighbours in structure and some others; about 3.5% of the full set was active somewhere.
SMILES,RGS4 pot,MrgX1 allo act,MrgX1 ag,MrgX1 antag,RGS4 block,MrgX1 PAM conf,HEK293 Ca flux,HEK293 Ca counter,HEK293 Ca cntr2
CC(C)Oc1ccc(CSC(=N)N)cc1,i,i,i,i,i,·,·,·,·
COc1ccc(C(=O)N/N=C2/SCC(=O)N2Cc2ccc3c(c2)OCO3)cc1OC,i,i,i,i,i,·,·,·,·
CCCc1c(C(=O)Nc2ccc(F)cc2F)cnn1-c1ccccc1,i,11*,i,i,i,i,i,i,i
O=C(CN1CCC(O)(c2cccc(F)c2)CC1)NCCc1c[nH]c2ccccc12,i,7.6*,i,i,i,i,i,i,i
O=c1cc(N2CCCCC2)c(-c2ccccc2)nn1Cc1cccc(Cl)c1,i,i,i,i,i,·,·,·,·
CCCCC(=O)NC(=S)Nc1c(C)cc(Br)cc1C,i,9.3*,i,i,i,i,i,i,i
COc1ccc(C)cc1NC(=O)C1CCN(C(=O)Cc2ccccc2)CC1,i,11*,i,i,i,i,i,i,i
CCOc1ccccc1N(CC(=O)NC1CCCCC1)S(=O)(=O)c1ccc(C)cc1,i,9.2*,i,i,i,i,i,i,i
CCOc1cc(/C=C2/SC(=S)N(Cc3ccccc3)C2=O)ccc1O,i,i,i,i,i,·,·,·,·
CC(C)(C)NC(=O)CSc1nc(-c2ccc(F)cc2)cs1,i,9.4*,i,i,i,i,i,i,i
CCOc1cc(/C=C2/C(=N)N3C(=NC2=O)SN=C3S(=O)(=O)C(C)C)ccc1OC(=O)c1ccco1,i,37*,i,i,i,41%*,i,i,48*
CCOC(=O)c1ccc(NC(=O)c2nc[nH]c2C(=O)N2CCC(C)CC2)cc1,i,i,i,i,i,·,·,·,·
COc1ccc(C(=O)NCC(=O)OCC(=O)c2ccc3c(c2)NC(=O)CO3)cc1,i,7.6*,i,i,i,i,i,48*,i
COc1ccc(OC)c(N(CC(=O)N2CCCCC2)S(=O)(=O)c2ccc(OC)c(OC)c2)c1,i,i,i,i,i,·,·,·,·
CCOC(=O)N1CCN(C(=S)Nc2cc(S(=O)(=O)N3CCOCC3)ccc2Cl)CC1,i,9.2*,i,i,i,i,i,i,i
COC(=O)CC1C(=O)NCCN1C(=O)CSc1nnnn1-c1ccc(OC)cc1 (stereo not drawn),i,i,i,i,i,·,·,·,·
Cc1cnc(NC(=O)CSc2nc3ccccc3s2)s1,i,i,i,i,i,·,·,·,·
Cc1cc(C)c(C)c(S(=O)(=O)NC(C(=O)O)C(C)C)c1C (stereo not drawn),i,i,i,i,i,·,·,·,·
COc1ccccc1N1CCN(C(=O)C(C)CS(=O)(=O)c2ccc3c(c2)NC(=O)CS3)CC1 (stereo not drawn),i,i,i,i,i,·,·,·,·
O=C(CSc1nc(-c2ccccc2)cs1)NCCN1C(=O)CSC1=O,i,10*,i,i,i,i,i,i,i
CCOc1c(Cl)cc(/C=N/NC(N)=S)cc1OC,i,i,i,i,i,·,·,·,·
O=S(=O)(NC(=S)NC1CCCCC1)c1ccc(Br)cc1,i,28*,i,i,i,25%*,i,i,i
Cc1ncc([N+](=O)[O-])n1CC(=O)Nc1ccc(F)cc1F,i,i,i,i,i,·,·,·,·
C=C/C(C)=C/C[C@H]1C(=C)CCC2[C@](C)(C(=O)O)CCC[C@@]21C (stereo partly drawn),·,7.4*,i,i,·,i,i,i,i
CSC1=NSC2=NC(=O)/C(=C\c3cccs3)C(=N)N12,i,27*,i,i,i,15%*,i,i,i
SMILES,RGS4 pot,MrgX1 allo act,MrgX1 ag,MrgX1 antag,RGS4 block,MrgX1 PAM conf,HEK293 Ca flux,HEK293 Ca counter,HEK293 Ca cntr2
O=c1c2ccccc2nc(COc2ccccc2)n1/N=C/c1c[nH]c2ccccc12,i,i,i,i,i,·,·,·,·
CCOc1ccc(-c2[nH]ncc2-c2ccc(OC)c(OC)c2)c(O)c1,·,18*,i,i,·,i,i,i,i
O=C(CCC(=O)c1ccccc1)NC1CCCN(Cc2ccccc2F)C1 (stereo not drawn),i,i,i,i,i,·,·,·,·
Cc1cc(O)cc(C)c1Cl,i,17*,i,i,i,i,i,i,i
COc1ccc(/C=C(/NC(=O)c2ccco2)C(=O)N2CCOCC2)cc1,i,i,i,i,i,·,·,·,·
Cc1ccc(OCC(=O)O/N=C(\N)c2ccncc2)c(C)c1,i,i,i,i,i,·,·,·,·
COc1ccc(NS(=O)(=O)c2cc(-c3cnc(C4CC4)o3)ccc2C)cc1,i,i,i,i,i,·,·,·,·
CC1=C(C)CC2(SC1)C(=O)N(c1ccccc1)N=C2N (stereo not drawn),i,i,i,i,i,·,·,·,·
CCOc1ccccc1NC(=O)c1ccccc1NS(C)(=O)=O,i,23*,i,i,i,79%*,i,i,i
c1ccc2c(CCNc3ncnc4nc[nH]c34)c[nH]c2c1,i,7*,i,i,i,9.4%*,i,i,i
CCOc1cc(C=O)cc(Br)c1OCC(=O)NCCc1ccccc1,i,i,i,i,i,·,·,·,·
O=S(=O)(Nc1ncccn1)c1ccc(F)cc1,i,i,i,i,i,·,·,·,·
CN(Cc1cnccn1)Cc1nc(Cc2ccccc2F)no1,i,10*,i,i,i,i,i,i,i
CC(C)S(=O)(=O)c1cnc(N2CCOCC2)nc1N,i,16*,i,i,i,i,i,i,i
CC1=NN(C(C#N)c2c(C)nn(Cc3ccccc3)c2C)C(C)(C)C1 (stereo not drawn),i,i,i,i,i,·,·,·,·
